Compound activity deposited in PubChem BioAssay by Broad Institute.
Only some compounds are listed: those with a hit (about 2% of all), similar ones and a draw of the others.
CaV13 FRET inh: Primary screen for inhibitors of IQ motif and Ca2+-dependent inactivation inhibitor domain binding in CACNA1D, Förster resonance energy transfer in living cells, …; inhibition, % at 12.3 µM; HEK cells, CFP/YFP FRET ICDI-IQ, plate reader, 10 min; percent FRET-ratio fall versus neutral wells; 340,000 compounds, 0.098% hits;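 active means mean replicate inhibition of at least 30% and at least 1% of replicates passing that level; inconclusive means only one of the two criteria is met; inactive means neither criterion is met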;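 further: 0% = median of the neutral control wells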
Xi reactivation: activators of X-chromosome reactivation in mouse fibroblasts. AID 743238. activation, % at 7.58 µM. XiGFP mouse fibroblasts, % GFP-positive cells imaging, 3 d; cells co-treated with 5-aza-dC sensitizer; scaled so ellipticine positive control = 100%. 360,000 compounds, 0.055% hits;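 active means mean normalized replicate activation at least 10% and every replicate at or above 10%; inconclusive means only one of the two criteria met; inactive means mean below 10% and not all replicates reach 10%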;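 further: 0% = median of on-plate neutral control wells and 100% = ellipticine 6 µM median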
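System: XiGFP fibroblasts, SV40-immortalized. Medium: DMEM plus 5-aza-dC sensitizer. Doses: single point. Timing: 3 d treatment, 15 min room-temperature fixation. Control set: ellipticine 6 µM.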
DENV2 CPE: protects cells from dengue virus 2 cytopathic effect; DENV2-infected cells, cytopathic effect rescue, plate reader; CPE inhibition, % at 9.99 µM; 350,000 compounds, 1.7% hits; AID 651640; in the data active means CPE inhibition above about 20%, passing the limit was not always enough; inconclusive means no clear call, values can overlap the other calls; tested in BHK-21 cells;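 further: 0% = median of neutral control wells and 100% = median of positive control wells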
FN deposition inh: fibronectin deposition inhibition; inhibition, % at 12.6 µM; AH1F fibroblasts, Alexa488-fibronectin deposition fluorescence, overnight; 350,000 compounds, 0.086% hits;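 active means mean inhibition across replicates of 30% or more, regardless of how many single replicates reach that level; inconclusive means mean under 30% yet at least half of replicates reach 30%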;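 further: positive control wells lacked labelled fibronectin entirely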
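Material – AH1F fibroblast monolayer, labelled fibronectin deposition · Reagent – labelled fibronectin 24 nM · Timing – 1 h adhesion, overnight exposure · Measured by – fluorescence at 485 nm excitation, 525 nm emission · Read-out – inhibition of fibronectin deposition signal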
CASP6 VEID inh: blocks human caspase-6 cleavage activity. inhibition, % at 12.5 µM. 350,000 compounds, 0.53% hits. purified caspase-6, Z-VEID-R110 cleavage fluorescence. P55212. AID 686996;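 active means mean inhibition across replicates at least about 35%, with every replicate also reaching that limit, limit read from the data; inconclusive means only one of the two criteria met; inactive means neither criterion met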;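 further: 0% = median of neutral control wells and 100% = no fluorescence left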
Target sequence (P55212 24-179 limits assumed): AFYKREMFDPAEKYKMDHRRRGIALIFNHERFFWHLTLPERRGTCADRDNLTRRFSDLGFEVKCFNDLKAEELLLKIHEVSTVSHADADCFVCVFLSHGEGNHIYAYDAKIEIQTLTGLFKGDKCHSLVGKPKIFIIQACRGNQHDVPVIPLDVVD
Target sequence (P55212 194-293 limits assumed): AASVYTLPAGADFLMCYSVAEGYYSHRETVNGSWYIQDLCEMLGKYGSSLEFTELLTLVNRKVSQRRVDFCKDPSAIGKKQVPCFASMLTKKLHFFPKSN
Numbers without * were called inactive.

What do the screens show for `COc1ccc(N2C(=O)NC(=O)/C(=C\c3ccc([N+](=O)[O-])s3)C2=O)cc1`?
CaV13 FRET inh: 5.3; Xi reactivation: 0.0; DENV2 CPE: -2.7; FN deposition inh: 9.4; CASP6 VEID inh: 52.3*

How did N#Cc1cccc(-c2ccc([C@H]3[C@@H](CO)N4CCCCN(C(=O)Cc5cccnc5)C[C@H]34)cc2)c1 do in these assays?
Xi reactivation: 0.1; DENV2 CPE: 38.0*; CASP6 VEID inh: 2.4

What do the screens show for `CC(=O)N1C[C@@H]2C(c3ccccc3)[C@H](C1)N2C` (stereo partly drawn)?
Xi reactivation: 0.2; FN deposition inh: -6.1

Results for C[C@H]1CN([C@@H](C)CO)C(=O)c2c(c3ccccc3n2C)-c2ccccc2CO[C@@H]1CN(C)C(=O)Oc1ccccc1 ?
Xi reactivation: -0.1; DENV2 CPE: -2.3; FN deposition inh: 13.4; CASP6 VEID inh: 2.4

What do the screens show for `C=CCN1[C@@H]2CN(C(=O)NC(C)C)C[C@H]1C2c1ccc(Br)cc1` (stereo partly drawn)?
Xi reactivation: 1.2; FN deposition inh: -8.3

Results for COC(=O)[C@@H]1[C@@H](CO)[C@@H]2Cn3c(ccc(-c4ccccc4F)c3=O)[C@H]1N2C(=O)C1CC1 ?
Xi reactivation: 0.5; DENV2 CPE: 3.8; CASP6 VEID inh: -2.7

How did COc1ccc(N2C(=O)/C(=C/c3ccc(N(C)C)o3)C(=O)NC2=S)cc1 do in these assays?
CaV13 FRET inh: -21.7; Xi reactivation: 0.0; DENV2 CPE: inconclusive; FN deposition inh: -5.2; CASP6 VEID inh: 10.6

How did COc1ccc(C#Cc2ccc([C@@H]3[C@@H](CO)N4CCCCN(C(=O)Cc5ccncc5)C[C@@H]34)cc2)cc1 do in these assays?
Xi reactivation: 1.1; DENV2 CPE: 35.9*; CASP6 VEID inh: 1.3

How did COC(=O)C1=C(c2ccccc2OCc2ccccc2)C[C@@H]2CC[C@H]1N2C(=O)NCc1ccc(Cl)cc1 do in these assays?
CaV13 FRET inh: -5.5; Xi reactivation: -0.3; DENV2 CPE: 57.8*; FN deposition inh: -7.4; CASP6 VEID inh: 0.8

What do the screens show for `CC(C)OP(=O)(O)NC(=O)c1ccccc1`?
CaV13 FRET inh: 167.5*; Xi reactivation: 0.3; DENV2 CPE: 5.6; FN deposition inh: -9.6; CASP6 VEID inh: 0.8

What do the screens show for `COc1cc2c(cc1OC)-c1c(OC)c(OC)cc3c1C(C2)N(C)CC3` (stereo not drawn)?
DENV2 CPE: -2.4; CASP6 VEID inh: 68.5*

How did COc1cc2c(cc1OC)-c1c3c(cc4c1[C@@H](C2)N(C)CC4)OCO3 do in these assays?
CaV13 FRET inh: -2.9; Xi reactivation: 0.0; DENV2 CPE: -4.5; FN deposition inh: -0.4; CASP6 VEID inh: 48.0*

What do the screens show for `COC(=O)C1=C(c2ccc(-c3ccccc3)c(F)c2)C[C@@H]2CC[C@H]1N2C(=O)NCCNC(C)=O`?
CaV13 FRET inh: -5.5; Xi reactivation: 1.2; DENV2 CPE: -6.0; FN deposition inh: -0.1; CASP6 VEID inh: -2.2

How did O=C(Cc1ccncc1)N1CCCCN2[C@H](CO)[C@H](c3ccc(C#CC4(O)CCCC4)cc3)[C@@H]2C1 do in these assays?
Xi reactivation: 0.0; DENV2 CPE: 9.7; CASP6 VEID inh: 1.3

How did CC(C)[C@H](NC(=O)N1C[C@H]2C[C@@H](C1)c1cccc(=O)n1C2)C(=O)Nc1ccccc1F do in these assays?
DENV2 CPE: 58.2*; CASP6 VEID inh: -3.0

What do the screens show for `O=C1NC(=O)N(Cc2ccc(F)cc2)C(=O)/C1=C\c1ccc([N+](=O)[O-])s1`?
CaV13 FRET inh: -4.2; Xi reactivation: 0.3; DENV2 CPE: -1.4; FN deposition inh: -10.0; CASP6 VEID inh: 31.9

What do the screens show for `CC=Cc1ccc2n(c1=O)C[C@H]1[C@H](CO)[C@@H](C(=O)OC)[C@@H]2N1CC1CC1` (mixture of isomers)?
Xi reactivation: 0.0; DENV2 CPE: -4.3; CASP6 VEID inh: 2.4

How did O=C(Cc1cccnc1)N1CCCCN2[C@@H](CO)[C@@H](c3ccc(C#CC4(O)CCCC4)cc3)[C@@H]2C1 do in these assays?
Xi reactivation: 0.1; DENV2 CPE: 39.9*; CASP6 VEID inh: 0.5

Results for C[C@]12C[C@H](O)[C@@H](O)C[C@@H]1CC[C@@H]1[C@@H]2CC[C@]2(C)C(=O)CC[C@@H]12 ?
DENV2 CPE: 33.4*; CASP6 VEID inh: -4.2

How did CC=Cc1ccc2n(c1=O)C[C@H]1[C@H](CO)[C@@H](C(=O)OC)[C@@H]2N1CC1CCCC1 (mixture of isomers) do in these assays?
Xi reactivation: 0.3; DENV2 CPE: inconclusive; CASP6 VEID inh: -0.4

What do the screens show for `O=C1C(Cl)=CC(=Nc2ccc(O)cc2)C=C1Cl`?
CaV13 FRET inh: -6.3; Xi reactivation: 0.0; DENV2 CPE: 4.9; FN deposition inh: -27.6; CASP6 VEID inh: 40.3*

What do the screens show for `Cc1cccc(NC(=O)[C@@H](NC(=O)N2C[C@H]3C[C@@H](C2)c2cccc(=O)n2C3)C(C)C)c1`?
DENV2 CPE: -5.9; CASP6 VEID inh: -2.8

Results for CN(C)[C@@H]1C(=O)C(C(N)=O)=C(O)[C@@]2(O)C(=O)C3=C(O)c4c(O)cccc4[C@@](C)(O)[C@H]3[C@H](O)[C@@H]12 ?
CaV13 FRET inh: -5.4; Xi reactivation: 0.1; DENV2 CPE: -1.8; FN deposition inh: 2.7; CASP6 VEID inh: 68.8*

What do the screens show for `O=C(CCC(=O)N1C[C@H]2C[C@@H](C1)c1cccc(=O)n1C2)NCc1ccc(F)cc1`?
DENV2 CPE: 81.0*; CASP6 VEID inh: -3.8

Results for CC=Cc1ccc2n(c1=O)C[C@@H]1[C@@H](CO)[C@H](C(=O)N(C)C)[C@H]2N1C (mixture of isomers) ?
Xi reactivation: 0.0; DENV2 CPE: 1.9; CASP6 VEID inh: 1.0

How did COc1ccc(NC(=S)N2Cc3ccccc3-n3nncc3C2)c(OC)c1 do in these assays?
CaV13 FRET inh: -2.9; Xi reactivation: 0.2; DENV2 CPE: 25.2*; FN deposition inh: 7.0; CASP6 VEID inh: -3.3

Results for O=C(O)[C@@H]1[C@@H](CO)[C@@H]2Cn3c(ccc(-c4ccncc4)c3=O)[C@H]1N2C(=O)C1CCCC1 ?
Xi reactivation: -0.1; DENV2 CPE: -0.4; CASP6 VEID inh: 0.7

Results for O=C(Cc1cccnc1)N1CCCCN2[C@H](CO)[C@@H](c3ccc(C#CC4CCCC4)cc3)[C@H]2C1 ?
Xi reactivation: 0.0; DENV2 CPE: 39.6*; CASP6 VEID inh: 0.4

How did N#Cc1cccc(-c2ccc([C@H]3[C@H](CO)N4CCCCN(C(=O)Cc5cccnc5)C[C@@H]34)cc2)c1 do in these assays?
Xi reactivation: 1.7; DENV2 CPE: 6.2; CASP6 VEID inh: 1.0

How did C[C@@H]1C(=O)O[C@H]2[C@H](O)[C@]34[C@@H]5OC(=O)[C@]3(OC3OC(=O)[C@H](O)C34[C@H](C(C)(C)C)[C@@H]5O)[C@@]12O (stereo partly drawn) do in these assays?
CaV13 FRET inh: -5.2; Xi reactivation: 0.3; DENV2 CPE: 41.7*; FN deposition inh: -5.6; CASP6 VEID inh: 5.8

What do the screens show for `COc1cccc(N2C(=O)/C(=C/c3ccc(C)o3)C(=O)NC2=S)c1`?
CaV13 FRET inh: -17.9; Xi reactivation: 0.2; DENV2 CPE: 14.2; FN deposition inh: -8.0; CASP6 VEID inh: 39.7*
